Data published in paper PMC2219267 (The Journal of General Physiology, 1996).
Each block holds one compound with its values, some of them ahead of it.

Columns and labels:
band 3 [1] = molecular target: T1, band 3 (Homo sapiens, UniProt P02730); experiment: 36Cl exchange flux inhibition in red blood cells, Dixon plots; type: cell-based
T1 sequence (P02730 1-911): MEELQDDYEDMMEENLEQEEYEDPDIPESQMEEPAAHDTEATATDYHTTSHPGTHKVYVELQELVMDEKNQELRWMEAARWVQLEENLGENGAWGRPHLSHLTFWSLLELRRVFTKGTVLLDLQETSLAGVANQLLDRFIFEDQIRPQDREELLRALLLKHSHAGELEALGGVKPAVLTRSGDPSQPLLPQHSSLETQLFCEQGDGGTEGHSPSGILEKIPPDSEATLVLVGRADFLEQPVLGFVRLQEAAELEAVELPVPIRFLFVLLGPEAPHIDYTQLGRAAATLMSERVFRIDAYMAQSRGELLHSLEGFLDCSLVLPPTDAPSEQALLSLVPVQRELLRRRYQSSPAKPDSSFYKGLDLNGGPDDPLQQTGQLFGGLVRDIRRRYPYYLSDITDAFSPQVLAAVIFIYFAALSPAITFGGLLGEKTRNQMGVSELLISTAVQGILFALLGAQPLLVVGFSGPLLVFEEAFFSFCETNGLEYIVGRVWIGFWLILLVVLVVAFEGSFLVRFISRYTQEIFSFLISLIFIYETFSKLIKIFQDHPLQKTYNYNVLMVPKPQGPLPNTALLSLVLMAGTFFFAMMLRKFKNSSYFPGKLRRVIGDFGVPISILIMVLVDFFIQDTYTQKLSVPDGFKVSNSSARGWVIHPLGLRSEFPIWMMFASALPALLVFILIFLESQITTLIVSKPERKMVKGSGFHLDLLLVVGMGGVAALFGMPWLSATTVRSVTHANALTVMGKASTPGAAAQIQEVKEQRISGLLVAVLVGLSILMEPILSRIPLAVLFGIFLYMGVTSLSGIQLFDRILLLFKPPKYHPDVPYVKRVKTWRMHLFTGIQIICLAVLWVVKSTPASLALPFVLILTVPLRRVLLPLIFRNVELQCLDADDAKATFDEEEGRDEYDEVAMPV

band 3 [2] = molecular target: T1, band 3; experiment: 125I iodide influx into red blood cells; type: cell-based
How it was run: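 Heparinised human blood was washed three times in 150 KH (150 mM KCl, 24 mM sucrose, 20 mM Hepes, pH 7.2 at 0°C), with white cells aspirated, then held at 50% hematocrit. DIDS-treated cells received a 2 mM DIDS stock. Media mixed sucrose, KCl and KI with 5 mM buffer. Above pHo 11, cells were nystatin-loaded to 300 mM Cl-, and CAPS-buffered media were used.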

type of inhibition of Cl- flux (Lineweaver-Burk plot) (band 3 [1]; 24 mM citrate, pHo 6.8, sucrose replacing Cl-): mixed inhibition | y intercept of Dixon slope vs 1/[Clo] (citrate) (band 3 [1]; pHo 6.8): 0.00017 kg Hb·s·mmol-1·mM-1 | y intercept of Dixon slope vs 1/[Clo] (citrate) (band 3 [1]; pHo 8.0): 0.0001 kg Hb·s·mmol-1·mM-1
SMILES: O=C(O)CC(O)(CC(=O)O)C(=O)O [citrate]

effect of buffer on anion transport or on KoI (band 3 [1]; pHo ~12, compared with data obtained without buffer): does not show any inhibitory effects
SMILES: O=S(=O)(O)CCCNC1CCCCC1 [CAPS, 3-[cyclohexylamino]-l-propanesulfonic acid]

I- influx in DIDS-treated cells as % of value in control cells (band 3 [2]; all pH except 11.5): less than 10% | DIDS-insensitive I- flux as % of control flux (band 3 [2]; pH 11.5, very scattered values): up to 25%
SMILES: O=S(=O)(O)c1cc(N=C=S)ccc1C=Cc1ccc(N=C=S)cc1S(=O)(=O)O [DIDS, 4,4'-diisothiocyano-stilbene-2,2'-disulfonate]
